# From PubChem BioAssay
# Only some compounds are listed: those with a hit (about 1.9% of all), similar ones and a draw of the others.
# TLR9-MyD88 block: inhibitors of human TLR9-MyD88 binding. Q9NR96+Q99836. 340,000 compounds, 0.21% hits. inhibition, % at 4.98 µM. AID 504734. CHO BLA complementation TLR9-MyD88, CCF4 FRET ratio;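 active = inhibition above the mean over all tested compounds plus 3 SD, cut at about 21% in these data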;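 also: 0% = DMSO only wells and 100% = clavulanate BLA inhibitor control wells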
# NOD2 RIPK2 PPI: NOD2-RIPK2 protein interaction inhibition; 360,000 compounds, 0.38% hits; CHO BLA complementation NOD2-RIPK2, CCF4 ratio; inhibition, % at 4.98 µM; O43353; in the data active = inhibition above about 21%;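 also: 0% = vehicle only and 100% = reference blocker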
# MC4R antag cAMP: antagonists of human melanocortin 4 receptor (MC4R); P32245; 360,000 compounds, 0.48% hits; inhibition, % at 6.5 µM; AID 540295; MC4R-expressing cells, MTII-stimulated cAMP, LANCE TR-FRET;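 active = inhibition above its plate's cutoff, the mean of tested wells on that plate plus 3 SD, cut at about 29% in these data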;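 also: 0% = Melanotan II alone and 100% = Melanotan II plus saturating MCL0020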
#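 Assay system: U2OS-MC4R stable cell line; Also added: Melanotan II; Technique: Eu-cAMP/anti-cAMP TR-FRET, emission 671 nm; Times: 30-min compound, 1-h challenge, 1-h detection, room temperature.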
# NTR1 ag: agonists of human neurotensin receptor NTR1 | NTR1-U2OS beta-arrestin-GFP spot imaging, agonist mode | activation, % at 20 µM | 330,000 compounds, 0.17% hits | AID 493036;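 active = activation at or above 40% of the spot to cytoplasm intensity ratio, with at least 20 cells analyzed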;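 also: 0% = DMSO without peptide and 100% = 100 nM NTR1 peptide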
# MC4R ag barr: agonists of human melanocortin 4 receptor (MC4R) beta-arrestin; 360,000 compounds, 0.98% hits; P32245; U2OS MC4R beta-arrestin complementation, luminescence; percent of melanotan II response, DMSO zero; activation, % at 8.9 µM; AID 540308;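 active = activation above a per-plate cutoff, the mean activation of sample wells on that plate plus 3 SD, cut at about 8% in these data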
# TLR4-MyD88 BLA: TLR4-MyD88 interaction inhibition in cells | O00206+Q99836 | HeLa CL3-4 TLR4/MyD88 BLA complementation, FRET ratio | inhibition, % at 8.4 µM | 200,000 compounds, 0.18% hits; in the data active = inhibition above about 25%;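 also: 0% = vehicle and 100% = reference inhibitor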
# MC4R barr conf: human MC4R beta-arrestin agonism confirmation | 2,400 compounds, 31% hits | activation, % at 8.9 µM | shares compounds with MC4R ag barr | AID 602192 | U2OS MC4R beta-arrestin recruitment, luminescence; scaled DMSO 0%, Melanotan II 100%;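 active = mean activation across replicates above the hit cutoff set in the earlier primary screen, cut at about 8% in these data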
# MOR DOR agonist: OPRM1-OPRD1 heterodimer agonism counter-screen; shares compounds with MC4R ag barr; U2OS PathHunter beta-arrestin, beta-gal luminescence; percent of deltorphin B response, DMSO zero; activation, % at 9.2 µM; 2,400 compounds, 5.8% hits; AID 602194;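 active = mean activation across replicates exceeds the hit threshold derived in the earlier primary screen, cut at about 18% in these data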;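 also: 100% = deltorphin B at 0.9 µM final and 0% = DMSO alone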
# An asterisk follows results filed as active; x = no result shown.
SMILES,TLR9-MyD88 block,NOD2 RIPK2 PPI,MC4R antag cAMP,NTR1 ag,MC4R ag barr,TLR4-MyD88 BLA,MC4R barr conf,MOR DOR agonist
COc1cccc(-c2sc3ccccc3c2-c2ccc(OCCN3CCCC3)cc2)c1,1,13,10,12,11*,x,46*,12
O=C1N(Nc2ccccc2)C(c2ccc(Br)cc2)C12CCCCC2 (stereo not drawn),-15,-12,-2,7,24*,-4,10*,5
O=C(CCCCCn1c(=S)[nH]c2ccc(N3CCOCC3)cc2c1=O)NCc1ccccc1Cl,-2,10,7,9,5,-10,x,x
CCC(C)[C@H](NC(=O)C1CC(=O)N(c2ccc(OC)cc2)C1)C(=O)N1CCCCC1 (stereo partly drawn),-2,-3,8,-1,-3,x,x,x
O=c1cc(S(=O)(=O)Cc2ccccc2)[nH]c(=O)[nH]1,6,-22,-1,x,0,x,x,x
c1ccc(COc2ncnc3c2ncn3CCCNCC(c2ccccc2)c2ccccc2)cc1,10,11,6,x,13*,x,11*,30*
Cc1ccc(NC(=O)Cc2ccc(Cl)cc2)cc1S(=O)(=O)N1CCCCCC1,3,1,8,3,3,x,x,x
COc1cccc(/C=N/Nc2nnc3c(n2)[nH]c2ccccc23)c1OC,5,-4,17,1,11*,x,-2,2
O=C(Nc1ccc(CSc2ccccc2)cc1)c1ccccc1,2,1,5,-1,-2,-5,x,x
CCCCNC(=O)C[C@@H]1C[C@@]2(C(=O)OC)CCCCC=C2N(Cc2ccccc2)C1=O,x,-4,x,x,x,x,x,x
COc1ccc([C@H]2CC(=O)C[C@@H](CCn3cc(-c4ccncc4)nn3)O2)cc1,x,6,x,x,x,x,x,x
CCCCc1ccc(NS(=O)(=O)c2cccs2)cc1,-2,-2,15,7,17*,12,8.5*,7
O=S1(=O)CC(N2CCN(CC3CC3)CC2)CN1Cc1cn(Cc2ccccc2C(F)(F)F)nn1 (stereo not drawn),x,1,x,x,x,x,x,x
N#Cc1ccc(-c2cccnc2)nc1SCc1ccc(Cl)cc1Cl,8,-10,-14,10,18*,3,6,4
O=C(Cn1nc(C(=O)O)c2ccccc2c1=O)Nc1cc(Cl)cc(Cl)c1,-1,-16,2,3,12*,x,0,5
COC(=O)Nc1nnc(COc2cccc(C)c2)s1,0,-1,17,0,-2,1,x,x
NC(Cc1ccc(Cl)cc1)c1csc(NC(=O)Nc2ccccc2-c2ccccc2)n1 (stereo not drawn),x,-2,13,x,19*,x,11*,9
CC(=O)Nc1cc(-c2cccc(NS(C)(=O)=O)c2)cn2c(-c3ccc(F)c(Cl)c3)cnc12,x,-6,17,x,2,x,x,x
CN=C(Nc1cccnc1)c1ccccc1,-8,-3,19,-1,-1,x,x,x
O=C(Nc1ccon1)c1csc2ccccc12,2,-15,19,-2,2,-1,x,x
COc1cc2ccccc2cc1C(=O)Nc1ccc(O)cc1,3,-1,-8,4,5,x,x,x
Cc1sc2nc(CSc3cccc(C(F)(F)F)c3)[nH]c(=O)c2c1C,1,-7,-10,3,16*,-5,5,3
O=C(Nc1cccc2ccccc12)NC1Cc2ccccc2C1,x,-8,5,0,0,x,x,x
